From ChEMBL document CHEMBL1133891, “Substituted 4-phenyl-2-(phenylcarboxamido)-1,3-thiazole derivatives as antagonists for the adenosine A(1) receptor” (Bioorg Med Chem Lett, 2001)

Columns and labels:
[1] = target: T1, Adenosine receptor A3 (Homo sapiens) (UniProt P0DMS8); experiment: Percent displacement of [125I]-AB MECA from human Adenosine A3 receptor expressed in HEK 293 cells at 1 uM; assay type: cell-based; settings: HEK293
T1 sequence (whole entry): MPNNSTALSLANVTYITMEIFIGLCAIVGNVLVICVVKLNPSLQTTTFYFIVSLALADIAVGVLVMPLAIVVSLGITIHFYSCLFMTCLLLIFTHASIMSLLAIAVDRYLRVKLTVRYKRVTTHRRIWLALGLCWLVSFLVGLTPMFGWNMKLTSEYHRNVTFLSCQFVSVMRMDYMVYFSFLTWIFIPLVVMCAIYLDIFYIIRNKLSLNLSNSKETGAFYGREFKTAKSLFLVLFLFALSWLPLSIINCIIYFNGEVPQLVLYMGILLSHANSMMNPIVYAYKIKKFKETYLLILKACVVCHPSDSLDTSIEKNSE

Adenosine receptor A1 = target: T2, Adenosine receptor A1 (Rattus norvegicus, UniProt P25099); experiment: Displacement of [3H]DPCPX from Adenosine A1 receptor of rat cortical membrane
T2 sequence (P25099 whole entry): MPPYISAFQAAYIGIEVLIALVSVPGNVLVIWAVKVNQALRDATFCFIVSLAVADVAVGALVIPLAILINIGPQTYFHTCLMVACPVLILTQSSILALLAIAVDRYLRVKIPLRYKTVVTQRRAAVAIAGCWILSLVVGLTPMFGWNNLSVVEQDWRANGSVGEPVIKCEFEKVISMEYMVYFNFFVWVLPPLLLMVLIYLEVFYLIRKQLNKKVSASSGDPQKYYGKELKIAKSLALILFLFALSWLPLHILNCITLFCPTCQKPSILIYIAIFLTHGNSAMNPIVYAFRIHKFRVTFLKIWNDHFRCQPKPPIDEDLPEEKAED
Method in brief: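 Competition binding on rat brain cortex membranes, displacing the A1 radioligand [3H]DPCPX. Displacement experiments run without GTP.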

[2] = target: Adenosine receptor A2a (Rattus norvegicus) (UniProt P30543); experiment: Percent displacement of [3H]ZM-241385 from A2A receptor in rat striatal membrane at 10 uM; assay type: cell membranes; settings: Striatum
Chain of Adenosine receptor A2a (Rattus norvegicus) (P30543 whole entry): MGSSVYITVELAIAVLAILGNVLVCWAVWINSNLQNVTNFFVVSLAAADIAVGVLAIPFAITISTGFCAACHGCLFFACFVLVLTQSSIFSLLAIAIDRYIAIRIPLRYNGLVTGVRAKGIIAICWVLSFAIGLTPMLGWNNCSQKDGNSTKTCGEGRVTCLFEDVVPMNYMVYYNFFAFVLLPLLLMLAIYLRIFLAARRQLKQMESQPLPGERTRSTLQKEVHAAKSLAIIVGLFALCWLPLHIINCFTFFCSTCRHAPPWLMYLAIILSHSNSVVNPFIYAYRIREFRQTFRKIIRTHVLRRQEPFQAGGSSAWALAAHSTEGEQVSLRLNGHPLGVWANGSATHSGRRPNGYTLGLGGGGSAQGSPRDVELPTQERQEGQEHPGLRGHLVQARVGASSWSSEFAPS

Row | Displacement [1] | Ki (Adenosine receptor A1) | Displacement [2] | SMILES
1 | 18% | 0.165 µM | 0% | O=C(Nc1nc(-c2ccccc2)cs1)c1ccc(C(F)(F)F)cc1
2 | 63% | 0.018 µM | 15% | O=C(Nc1nc(-c2ccccc2)cs1)c1ccc(Cl)cc1
3 | 20% | 0.059 µM | 6% | O=C(Nc1nc(-c2ccccc2)cs1)c1ccc(Cl)c(Cl)c1

Continued, compound first:

Row | SMILES | Displacement [1] | Ki (Adenosine receptor A1) | Displacement [2]
4 | Cc1ccc(C(=O)Nc2nc(-c3ccccc3)cs2)cc1 | 66% | 0.036 µM | 13%
5 | O=C(Nc1nc(-c2ccccc2)cs1)c1ccccc1 | 42% | 0.039 µM | 21%
6 | CC(C)(C)c1ccc(C(=O)Nc2nc(-c3ccccc3)cs2)cc1 | 27% | – | 2%
7 | O=C(Nc1nc(-c2ccccc2)cs1)c1ccc(Cl)cc1Cl | 22% | 0.058 µM | 17%
8 | O=C(Nc1nc(-c2ccccc2)cs1)c1ccc([N+](=O)[O-])cc1 | 35% | 0.022 µM | 9%
9 | O=C(Nc1nc(-c2ccccc2)cs1)c1ccc(Br)cc1 | 58% | 0.033 µM | 14%
10 | O=C(Nc1nc(-c2ccccc2)cs1)c1cccc(Cl)c1 | 42% | 0.086 µM | 3%
